Data reported in paper PMC7511286 (European Journal of Drug Metabolism and Pharmacokinetics, 2020).
“Also recorded” adds a separate entry of the source. Marks after values point to notes of the source that are not given here.

Key:
Format in all cases: in vivo, human
[1] = SAD study: single ascending oral dose pharmacokinetics; conditions: for CL/F: geometric mean (geometric %CV)
Outline: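 Healthy males (n = 6 per group) took oral tablets either fasted (10 h overnight fast, continued 4 h) or 30 min after starting a standardized breakfast. Periods were separated by at least 14 days of washout. Plasma was sampled pre-dose to 168 h; urine was collected 24 h pre-dose and 24 h post-dose. LC-MS/MS used ESI−, LLOQ 0.1 μg/ml. CL/F = dose/AUC0–∞; Vz/F = CL/F/λz; values are geometric means.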

[2] = MAD study: multiple ascending oral dose pharmacokinetics
Outline: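 Healthy males took oral tablets once daily for 14 days after an overnight fast of at least 8 h, continued 1 h on profile days. Plasma was sampled 0.5–24 h after the day 0 dose, as troughs, and 0.5–72 h after the day 13 dose. LC-MS/MS used ESI−, LLOQ 0.1 μg/ml. AUC was by linear-log trapezoid. CL/F = dose/AUC0–24; RAAUC = AUC0–24 (day 13–14)/AUC0–24 (day 0–1).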

[3] = SAD study: safety and tolerability
Outline: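 Healthy males aged 18–55 took oral tablets. Treatment-emergent AEs were recorded by clinical evaluation. Vital signs (blood pressure, pulse), 12-lead and Holter ECG, physical examination, and urine and plasma laboratory tests were also assessed. AEs of special interest were hematuria and retroperitoneal colicky pain with suspected or confirmed nephrolithiasis. Subjects were hospitalized around dosing.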

[4] = single oral 10 mg, fed vs fasted
[5] = Day 13, 30 mg once daily, n = 12, geometric mean (geometric %CV)
[6] = Day 13, 40 mg once daily, n = 12, geometric mean (geometric %CV)
[7] = Day 13, 50 mg once daily not pre-dosed, n = 8, geometric mean (geometric %CV)
[8] = Day 13, 50 mg once daily pre-dosed, n = 8, geometric mean (geometric %CV)
[9] = Day 13–14 / Day 0–1, 30 mg once daily, n = 12, geometric mean (geometric %CV)

COc1cccc(-c2ccc(NC(=O)C3=C(C(=O)O)CCC3)c(F)c2)c1 [IMU-838, vidofludimus calcium]
accumulation ratio regarding exposure expected following multiple daily dosing ([1]; based on single-dose pharmacokinetics): ~2 | urine samples with concentration below the LLOQ ([1]; single oral 10 mg): all samples | effect of food on pharmacokinetics ([1]; single oral 10 mg, fasted vs fed): Food did not impact the pharmacokinetics; also recorded: no detrimental effect of food intake | CL/F ([1]; single oral 10 mg, fasted, n = 6): 4.064 (15.9) ml/min | blood exposure higher after fed administration compared with fasted [1, 4]: about 32% | geometric mean Cmax higher after fed compared with fasted [1, 4]: about 23% | CL/F ([1]; single oral 10 mg, fed, n = 6): 3.090 (25.5) ml/min | urine samples with concentration below the LLOQ ([1]; single oral 20 mg): four of six samples | CL/F ([1]; single oral 20 mg, fasted, n = 6): 4.218 (17.2) ml/min | CL/F ([1]; single oral 30 mg, fasted, n = 6): 3.633 (29.3) ml/min | CL/F ([1]; single oral 40 mg, fasted, n = 5): 3.480 (21) ml/min | dose dependence of plasma pharmacokinetics ([1]; single oral 10 to 40 mg, fasted): dose-linear | fraction of administered dose excreted in urine during single 24 h period ([1]; single oral 30 and 40 mg): more than 1% | Cmax ([2]; Day 0, 30 mg, n = 12, geometric mean (geometric %CV)): 3.979 (39.5) μg/ml | Cmax ([2]; Day 0, 40 mg, n = 12, geometric mean (geometric %CV)): 5.805 (32.3) μg/ml | Cmax ([2]; Day 0, 50 mg not pre-dosed, n = 8, geometric mean (geometric %CV)): 5.016 (51.1) μg/ml | AUC0–t [2, 5]: 188.554 (30.3) μg·h/ml | CL/F [2, 5]: 4.985 (25.0) ml/min | Cmax [2, 5]: 6.543 (25.8) μg/ml | AUC0–t [2, 6]: 284.959 (25.3) μg·h/ml | CL/F [2, 6]: 4.201 (22.6) ml/min | Cmax [2, 6]: 10.911 (20.2) μg/ml | CL/F ([2]; Day 13, 50 mg once daily all, n = 16, geometric mean (geometric %CV)): 5.008 (20.9) ml/min | AUC0–t [2, 7]: 310.301 (32.7) μg·h/ml | CL/F [2, 7]: 4.982 (27.3) ml/min | Cmax [2, 7]: 10.841 (21.5) μg/ml | AUC0–t [2, 8]: 304.154 (16.1) μg·h/ml | CL/F [2, 8]: 5.034 (14.1) ml/min | Cmax [2, 8]: 10.725 (20.1) μg/ml | RAAUC (accumulation ratio for AUC0–24) [2, 9]: 1.958 (24.4) | RACmax (accumulation ratio for Cmax) [2, 9]: 1.644 (37.6) | RAAUC (accumulation ratio for AUC0–24) ([2]; Day 13–14 / Day 0–1, 40 mg once daily, n = 9, geometric mean, geometric %CV 23.1): 2.077^e (23.1) | RACmax (accumulation ratio for Cmax) ([2]; Day 13–14 / Day 0–1, 40 mg once daily, n = 12, geometric mean (geometric %CV)): 1.880 (30.1) | AUC(0-t) ([2]; male, human, plasma, oral, 30 mg, AUC0–24, Day 0, 30 mg, n = 12, geometric mean (geometric %CV)): 51200 ng·h/mL | AUC(0-t) ([2]; male, human, plasma, oral, 30 mg, AUC0–t, geometric mean, Day 0, 30 mg): 51100 ng·h/mL | Cmax ([2]; male, human, plasma, oral, 30 mg, Cmax, Day 0, 30 mg, n = 12, geometric mean (geometric %CV)): 3980 ng/mL | Tmax ([2]; male, human, plasma, oral, 30 mg, tmax, Day 0, 30 mg, n = 12, median (minimum–maximum)): 3 h | AUC(0-t) ([2]; male, human, plasma, oral, 40 mg, AUC0–t, geometric mean, Day 0, 40 mg): 71700 ng·h/mL | Cmax ([2]; male, human, plasma, oral, 40 mg, Cmax, Day 0, 40 mg, n = 12, geometric mean (geometric %CV)): 5810 ng/mL | Tmax ([2]; male, human, plasma, oral, 40 mg, tmax, Day 0, 40 mg, n = 12, median (minimum–maximum)): 3 h | AUC(0-t) ([2]; male, human, plasma, oral, 50 mg, AUC0–24, Day 0, 50 mg not pre-dosed, n = 8, geometric mean (geometric %CV)): 67100 ng·h/mL | AUC(0-t) ([2]; male, human, plasma, oral, 50 mg, AUC0–t, geometric mean, Day 0, 50 mg not pre-dosed): 66700 ng·h/mL | Cmax ([2]; male, human, plasma, oral, 50 mg, Cmax, Day 0, 50 mg all, n = 16, geometric mean (geometric %CV)): 6040 ng/mL | Cmax ([2]; male, human, plasma, oral, 50 mg, Cmax, Day 0, 50 mg not pre-dosed, n = 8, geometric mean (geometric %CV)): 5020 ng/mL | Cmax ([2]; male, human, plasma, oral, 50 mg, Cmax, Day 0, 50 mg pre-dosed, n = 8, geometric mean (geometric %CV)): 7260 ng/mL | Tmax ([2]; male, human, plasma, oral, 50 mg, tmax, Day 0, 50 mg all, n = 16, median (minimum–maximum)): 2 h | Tmax ([2]; male, human, plasma, oral, 50 mg, tmax, Day 0, 50 mg not pre-dosed, n = 8, median (minimum–maximum)): 3 h | Tmax ([2]; male, human, plasma, oral, 50 mg, tmax, Day 0, 50 mg pre-dosed, n = 8, median (minimum–maximum)): 2 h | Tmax ([2]; male, human, plasma, oral, median tmax, range over groups, Day 0): 2 to 3 h | accumulation factor for multiple daily dosing ([2]; multiple once-daily dosing): approximately 2 | dose dependence of plasma pharmacokinetics ([2]; repeated oral 30 to 50 mg, fasted): dose-proportional | TEAE Flatulence: subjects having the event ([3]; 10 mg fasted, n = 6): 1 (16.7) N (%) | TEAE Headache: subjects having the event ([3]; 10 mg fasted, n = 6): 1 (16.7) N (%) | TEAE Micturition urgency: number of events ([3]; 10 mg fasted, n = 6): 1 | TEAE Micturition urgency: subjects having the event ([3]; 10 mg fasted, n = 6): 1 (16.7) N (%) | TEAE Viral upper respiratory tract infection: number of events ([3]; 10 mg fasted, n = 6): 2 | TEAE Viral upper respiratory tract infection: subjects having the event ([3]; 10 mg fasted, n = 6): 2 (33.3) N (%) | TEAEs Total: number of events ([3]; 10 mg fasted, n = 6): 5 | TEAEs Total: subjects having the event ([3]; 10 mg fasted, n = 6): 3 (50.0) N (%) | TEAE Epistaxis: subjects having the event ([3]; 10 mg fed, n = 6): 1 (16.7) N (%) | TEAEs Total: number of events ([3]; 10 mg fed, n = 6): 1 | TEAEs Total: subjects having the event ([3]; 10 mg fed, n = 6): 1 (16.7) N (%) | TEAE Headache: subjects having the event ([3]; 20 mg fasted, n = 6): 1 (16.7) N (%) | TEAEs Total: number of events ([3]; 20 mg fasted, n = 6): 1 | TEAEs Total: subjects having the event ([3]; 20 mg fasted, n = 6): 1 (16.7) N (%) | TEAE Opiates positive: number of events ([3]; 30 mg fasted, n = 6): 1 | TEAE Opiates positive: subjects having the event ([3]; 30 mg fasted, n = 6): 1 (16.7) N (%) | TEAEs Total: number of events ([3]; 30 mg fasted, n = 6): 1 | TEAEs Total: subjects having the event ([3]; 30 mg fasted, n = 6): 1 (16.7) N (%) | TEAE Rhinitis: subjects having the event ([3]; 40 mg fasted, n = 5): 1 (20.0) N (%) | TEAEs Total: number of events ([3]; 40 mg fasted, n = 5): 1 | TEAEs Total: subjects having the event ([3]; 40 mg fasted, n = 5): 1 (20.0) N (%) | AEs of special interest (hematuria, retroperitoneal colicky pain) ([3]; all single doses): no AEs of special interest were observed | total number of TEAEs ([3]; all single doses, 12 subjects): nine | tolerability ([3]; single oral doses 10–40 mg): well tolerated
